From ChEMBL document CHEMBL4823327, “New Selective Inhibitors of ERG Positive Prostate Cancer: ERGi-USU-6 Salt Derivatives” (ACS Med Chem Lett, 2021) come the findings set out here.

Active and inactive are the calls of the source. The calls are words filed in the database; no cut-off is given here. Where only a bound is given, the exact number is not on record here.

One data set has as its system VCaP. Description: Cytotoxicity against human VCaP cells assessed as inhibition of cell growth after 120 hrs by Cell Glow […] assay. The format is functional, cell-based.
In data set [1] the target is Serine/threonine-protein kinase RIO2 (Homo sapiens) (UniProt Q9BVS4). Description: Inhibition of RIOK2 in HUVEC at 0.05 to 0.25 uM. As to conditions: dose 0.05-0.25 µM. The gist of the method:
(§1)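 HUVEC (ERG-positive normal primary endothelial cells) were treated at the same doses as VCaP cells, over a 0–0.25 μmol/L range. Read-outs were cell growth and endogenous ERG and RIOK2 protein levels.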

A short description of data set [2]: Toxicity in athymic nude mouse assessed as body weight loss at 200 mg/kg, ip administered twice a week for 4 weeks. The class given is organism-based. The note with it: in vivo, 672 h. In a few lines:
(§2)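 Athymic nude mice were split into five dose groups of 5 animals each: vehicle (90% PEG + 10% DMSO), 50, 100, 150 or 200 mg/kg in the same vehicle, given by injection. Survival and body weight were monitored through the study, with gross examination of major organs and the injection site. MTD was taken as the highest dose at which all animals survived.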

Data set [3] is described as follows: Toxicity in athymic nude mouse assessed as localized inflammation at 200 mg/kg, ip administered twice a week for 4 weeks. The note with it: in vivo, 672 h. The format is organism-based. The gist of the method: as §2
Data set [4] is described as follows: Toxicity in athymic nude mouse assessed as health deterioration at 100 mg/kg, ip administered twice a week for 4 weeks. The format is organism-based. The note with it: in vivo, 672 h. In a few lines:
as §2

The nature of data set [5]: Toxicity in athymic nude mouse assessed as tissue and vasculature damage at 200 mg/kg, ip administered twice a week for 4 weeks. The class given is organism-based. The note with it: in vivo, 672 h. In a few lines: as §2
Data set [6] is described as follows: Toxicity in ip dose athymic nude mouse assessed as maximum tolerated dose administered twice a week for 4 weeks. The class given is organism-based. As to conditions: in vivo. In a few lines:
as §2

For the next data set, the system named is HUVEC. Description: Cytotoxicity against HUVEC assessed as inhibition of cell growth at 0.05 to 0.25 uM. The format is cell-based. As to conditions: human, dose 0.05-0.25 µM. The gist of the method: as §1

Serine/threonine-protein kinase RIO2 (Homo sapiens), sequence (Q9BVS4 whole entry, looked up): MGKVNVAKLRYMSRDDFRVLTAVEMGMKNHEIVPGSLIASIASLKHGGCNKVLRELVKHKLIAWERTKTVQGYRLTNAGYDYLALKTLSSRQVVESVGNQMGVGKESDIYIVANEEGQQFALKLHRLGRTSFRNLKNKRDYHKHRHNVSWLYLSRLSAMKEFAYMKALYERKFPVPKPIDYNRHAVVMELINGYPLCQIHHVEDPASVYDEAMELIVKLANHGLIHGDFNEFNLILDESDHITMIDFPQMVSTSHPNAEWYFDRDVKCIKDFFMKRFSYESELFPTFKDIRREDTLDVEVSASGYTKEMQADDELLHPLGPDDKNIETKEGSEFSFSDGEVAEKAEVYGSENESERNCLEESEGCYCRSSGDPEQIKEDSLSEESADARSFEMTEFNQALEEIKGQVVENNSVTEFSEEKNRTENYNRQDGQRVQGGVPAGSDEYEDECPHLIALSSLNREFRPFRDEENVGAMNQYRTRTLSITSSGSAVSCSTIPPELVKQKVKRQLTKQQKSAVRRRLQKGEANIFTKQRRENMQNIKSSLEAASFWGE

As for `CC(=O)C(=O)O.CN(C)c1ccc(/N=N/c2ccccn2)c(O)c1`, the IC50 with VCaP (Homo sapiens, VCaP, 120 h) was greater than 500 nM.

Consider `CN(C)c1ccc(/N=N/c2ccccn2)c(O)c1` [listing 1 of 3 here], for which, in data set [1], the inhibition result is “inactive”.

As for `CN(C)c1ccc(/N=N/c2ccccn2)c(O)c1` [listing 2 of 3 here], in the data set with VCaP (vcap), the IC50 is greater than 500 nM.

On to `CN(C)c1ccc(/N=N/c2ccccn2)c(O)c1` [listing 3 of 3 here], for which the Activity result in data set [2] is “Toxic”; in data set [3], “Toxic”; in data set [4] it was “Non-Toxic”; in data set [5], “Toxic”. In data set [6], the MTD at 672 h worked out at 100 mg/kg.

For `CN(C)c1ccc(/N=N/c2ccccn2)c(O)c1.CS(=O)(=O)O`, the IC50 with VCaP (vcap) turned out to be 89 nM. In the data set with HUVEC, the Activity result is “Non-Toxic”.

Consider `Oc1ccc2ccccc2c1/N=N/c1nccs1`, for which the IC50 in the data set with VCaP (Homo sapiens, VCaP, 120 h) came out at 170 nM. In data set [6], the MTD at 672 h was 150 mg/kg.
